Screening data as filed in PubChem BioAssay.
Rows were chosen to be rich in hits. Some 12% of all compounds tested hit in one or more screens of this group.
L major viab = Leishmania major promastigote growth inhibition, primary screen | Leishmania major promastigotes, resazurin fluorescence viability | inhibition, % at 10 µM | hit rate 9% among 200,000;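 further: promastigotes grown with compound for 44 hours at 28 °C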
PKD1 kinase inh = inhibitors of human PKD1 kinase, biochemical, fluorescence polarization; Serine/threonine-protein kinase D1 (Homo sapiens), Q15139; PKD1 kinase fluorescence polarization assay; inhibition, % (no concentration beside the values); hit rate 0.056% among 200,000
Rad51 HR inh = human RAD51 strand exchange inhibitors, primary screen, biochemical, fluorescence. hit rate 0.085% among 200,000. hRad51 DNA strand exchange, fluorescence dequenching. DNA repair protein RAD51 homolog 1 (Homo sapiens), Q06609. inhibition, % at 10 µM;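 active means inhibition above 40% at the single screening dose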
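Test system: preformed human Rad51 ssDNA filaments; also added: Donor/quencher-labelled 47-bp dsDNA substrate; doses: 10 µM final, single point; times: 37 °C 15-min filament assembly, 30-min compound preincubation, 15-min exchange; detection: FRET fluorescence dequenching, excitation 485 nm, emission 520 nm; read-out basis: Fluorescence-based percent inhibition, control- and blank-normalised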
Wee1 degr inh = Wee1 degradation inhibitors, primary screen, cell-based, HeLa, Wee1K328M-luciferase, luminescence; Wee1-like protein kinase (Homo sapiens), P30291; HeLa Luc-Wee1K328M stability; 100% = proteasome inhibitor MG132 effect; reporter increase, % at 5 µM; hit rate 1.2% among 220,000;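 active means activation above the mean of all tested compounds plus 3 SD, set per screening run, cut at about 8.8% in these data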;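 further: cells exposed to compound for 20 h before luminescence read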
Target sequence (P30291 whole entry K328M): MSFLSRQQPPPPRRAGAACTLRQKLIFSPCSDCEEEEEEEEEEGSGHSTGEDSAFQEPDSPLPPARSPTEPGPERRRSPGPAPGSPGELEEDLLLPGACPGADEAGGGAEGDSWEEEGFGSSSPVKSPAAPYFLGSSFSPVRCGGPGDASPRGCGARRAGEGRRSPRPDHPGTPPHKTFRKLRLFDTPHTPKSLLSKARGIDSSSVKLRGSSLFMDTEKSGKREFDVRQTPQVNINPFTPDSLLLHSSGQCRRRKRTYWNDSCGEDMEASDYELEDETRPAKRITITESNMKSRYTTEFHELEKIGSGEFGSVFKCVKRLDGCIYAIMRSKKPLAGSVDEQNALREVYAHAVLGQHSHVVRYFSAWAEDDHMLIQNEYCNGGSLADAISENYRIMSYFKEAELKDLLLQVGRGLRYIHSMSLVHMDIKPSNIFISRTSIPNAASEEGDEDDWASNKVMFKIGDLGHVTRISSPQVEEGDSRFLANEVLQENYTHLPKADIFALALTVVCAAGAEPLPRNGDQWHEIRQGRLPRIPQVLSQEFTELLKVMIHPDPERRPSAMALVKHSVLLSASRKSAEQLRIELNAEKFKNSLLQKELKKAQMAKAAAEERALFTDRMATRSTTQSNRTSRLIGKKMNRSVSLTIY
CHOP inh = inhibitors of CHOP promoter induction, primary screen, cell-based, unfolded protein response, luciferase reporter. inhibition, % at 10 µM. hit rate 3.8% among 220,000. CHO-K1 CHOP-promoter luciferase, tunicamycin-induced, 15-18 h. AID 2732, 2010;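 active means compounds that reduced the stress-induced luciferase reporter signal by more than about 70% of percent inhibition, limit read from the data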
Arbovirus inh = antivirals against arbovirus infection, primary screen, cell-based, full library, 10K replicate subset; hit rate 0.37% among 200,000; AID 1251, 2008; arbovirus infection cell-based antiviral screen; inhibition, % at 10 µM; in the data active means inhibition above about 30%
Wee1 degr conf = Wee1 degradation inhibitors, confirmation, cell-based, HeLa, Wee1K328M-luciferase, luminescence, triplicate; activation, % at 5 µM; hit rate 4% among 1,100; shares compounds with Wee1 degr inh; HeLa Luc-Wee1K328M degradation; vehicle 0%, proteasome-blocked wells 100%; in the data active means activation above about 8.9%
Of the large screens only hits and unclear results are named; the others gave an inactive call (follow-up assays come after a bar, where shown). Unless noted, no stated cut-off is given here; in the data, active means inhibition above about 50%; inactive means the rest.

Cc1cccc(N2CCN(C(=O)c3cn(C)c(=O)c4c3c3ccccc3n4C)CC2)c1C	none (no result: Rad51 HR inh)
Cc1nn(-c2ccccc2)c(C)c1-c1cc(C(=O)N/N=C/c2cccnc2)[nH]n1	Wee1 degr inh 19.4 | Wee1 degr conf inactive
Cc1cc(/C=N/NC(=O)COc2cccc3cccnc23)c(C)n1-c1ccc(O)cc1	Wee1 degr inh 14.1 | Wee1 degr conf inactive
COc1cccc(CNCc2cccnc2)c1OCc1ccccc1	Wee1 degr inh 13 | Wee1 degr conf inactive
CC(=O)Nc1ccc(S(=O)(=O)Nc2nc3cc4c(cc3nc2Cl)OCCO4)cc1	Wee1 degr inh 11 (no result: L major viab, PKD1 kinase inh, Arbovirus inh) | Wee1 degr conf inactive
Cc1nc2cc(N3CCCCC3)c(NC(=O)c3ccncc3)cc2c(=O)n1Cc1ccc(Cl)cc1	none (no result: Rad51 HR inh)
CCc1ccccc1OCC(=O)NC1CCCC1	none
O=C(CN(Cc1ccco1)C(=O)c1ccccc1)Nc1ccc(Cl)c(Cl)c1	none
CCOC(=O)c1c2n(c3ccc(O)cc13)CCC2	Wee1 degr inh 11.1 | Wee1 degr conf inactive
CNC(=S)NCCc1cc2c(OC)ccc(OC)c2[nH]c1=O	none
Cc1ccc(N(CC(=O)NN=C2CCN(C)CC2)S(=O)(=O)c2ccc(C)cc2)cc1	none
CCN(/C=N/c1sc2c(c1C#N)CCCCC2)CC	Wee1 degr inh 13.1 | Wee1 degr conf inactive
COc1ccc(NS(=O)(=O)c2cc(NC(=O)c3ccccc3F)ccc2N2CCCC2)cc1	Wee1 degr inh 13.6 (no result: L major viab, PKD1 kinase inh, Rad51 HR inh, Arbovirus inh) | Wee1 degr conf inactive
Cc1ccc(S(=O)(=O)N(C)CCCC(=O)NC(C)(C)C)cc1	Wee1 degr inh 12.0 | Wee1 degr conf inactive
CC(=O)c1cccc(N(C(=O)CNC(=O)c2ccco2)C(C(=O)NCc2ccco2)c2ccccc2)c1 (stereo unspecified)	Wee1 degr inh 19 | Wee1 degr conf inactive
COc1ccc2c(c1)C=C(CN1CCN(C(C)C)C(CCO)C1)CO2 (stereo unspecified)	none
CNc1ccc(Br)cc(C(=O)/C=C/c2cccc(OC)c2OC)c1=O	none
CN(C)/C=N/S(=O)(=O)c1ccc(Cl)c(Cl)c1	none (no result: L major viab, PKD1 kinase inh, Arbovirus inh)
COCCn1cc(C(=O)NCCCN2CCC(C)CC2)c2c3ccccc3n(C)c2c1=O	Wee1 degr inh 13.6 | Wee1 degr conf inactive
Cc1cc(NC(=O)CSc2nnc(C3COc4ccccc4O3)n2C)no1 (stereo unspecified)	Wee1 degr inh 22 | Wee1 degr conf inactive
CCn1c(=O)c2c(n3c(=S)[nH]nc13)-c1ccccc1CC21CCCCC1	none
Fc1cccc(Cl)c1CNCc1ccccc1Cl	none
CCOC(=O)c1c(C)[nH]c(C(=O)N/N=C\c2ccccc2O)c1C	L major viab 99.9, Wee1 degr inh 11.7 | Wee1 degr conf inactive
CCOc1ccc(NC(=S)N(CCOC)C(C)c2ccco2)cc1 (stereo unspecified)	none (no result: L major viab, PKD1 kinase inh, Arbovirus inh)
CCCCc1c(C)nc(Nc2ccc(OC)cc2)[nH]c1=O	Wee1 degr inh 18.5 (no result: Rad51 HR inh) | Wee1 degr conf inactive
O=C(Nc1ccc(F)cc1F)c1csc(-c2cccs2)n1	Wee1 degr inh 11.0 | Wee1 degr conf inactive
CN1C(=O)c2ccccc2Sc2ccc(NC(=O)N3CCCC3)cc21	none
NS(=O)(=O)c1ccc(NC(=S)NC(=O)c2cccs2)cc1	Wee1 degr inh 19 (no result: L major viab, PKD1 kinase inh, Arbovirus inh) | Wee1 degr conf inactive
N#Cc1cccc(NC(=O)CSc2nnc(-c3n[nH]c4ccccc34)o2)c1	Wee1 degr inh 22 | Wee1 degr conf inactive
Cc1cc(C)cc(C(=O)NC(=S)Nc2ccc(-c3cc4ccccc4oc3=O)cc2)c1	none
CCCOc1ccc(C(C)=O)cc1CN1CCOCC1	Wee1 degr inh 11.9 | Wee1 degr conf inactive
Cc1cc(C)cc(NC(=O)COC(=O)CN=C2NS(=O)(=O)c3ccccc32)c1	none
O=C(NCc1ccc(F)cc1)c1ccccc1OCc1ccccc1	L major viab 79.5, Wee1 degr inh 19.6 | Wee1 degr conf inactive
O=C1CCCc2oc3c(cc(NS(=O)(=O)c4ccc5c6c(cccc46)C(=O)N5)c4ccccc43)c21	none (no result: L major viab, PKD1 kinase inh, Arbovirus inh)
C=CCc1cccc(/C=N/NC(=O)CNc2cccc3ccccc23)c1O	none
O=C(NCCc1nc(-c2ccccc2)cs1)c1ccc(Br)cc1	none
COc1cccc(C2=NOC(C(=O)N3CCN(c4ccccc4)CC3)C2)c1OC (stereo unspecified)	Wee1 degr inh 31.1 | Wee1 degr conf inactive
O=C(O)c1ccccc1C(=O)NCCc1c(C(=O)O)[nH]c2ccc(F)cc12	none (no result: L major viab, PKD1 kinase inh, Arbovirus inh)
COc1ccc(-c2noc(CSc3nc(-c4ccccc4)cc(=O)[nH]3)n2)cc1OC	Wee1 degr inh 14.0, Arbovirus inh 51.6 | Wee1 degr conf inactive
CCn1cc(C(=O)OCC(=O)c2ccccc2)c(=O)c2ccc(C)nc21	Wee1 degr inh 12.2 | Wee1 degr conf inactive
Cc1ccn2cc(CNS(=O)(=O)c3cccs3)nc2c1	Wee1 degr inh 13.2 (no result: L major viab, PKD1 kinase inh, Rad51 HR inh, Arbovirus inh) | Wee1 degr conf inactive
Cc1ccc(NC(=O)Cn2cc(S(=O)(=O)c3ccccc3)c(=O)c3cc(F)ccc32)cc1	none (no result: Rad51 HR inh)
CCCCNc1nc(N)nc(-c2cc(Cl)ccc2O)n1	Wee1 degr inh 14.1, CHOP inh 76.6 (no result: Rad51 HR inh) | Wee1 degr conf inactive
COC(=O)C1=C(O)/C(=C\c2ccc(CNS(=O)(=O)c3ccccc3)o2)N=C1C	none
CC(C)(C)NC(=O)C(c1ccc(F)cc1)N(Cc1cccs1)C(=O)c1ccc(CN2CCOCC2)o1 (stereo unspecified)	Wee1 degr inh 10.9 | Wee1 degr conf inactive
O=C(/C=C/c1cccc(O)c1)c1ccc(N2CCOCC2)cc1	none (no result: L major viab, PKD1 kinase inh, Arbovirus inh)
O=C(Oc1cc(Cl)cc(Cl)c1)c1cnc2n(c1=O)CCS2	none (no result: L major viab, PKD1 kinase inh, Arbovirus inh)
CCCN(CC1CC1)C(=O)CSc1nnc(-c2cc(-c3cccs3)nc3ccccc23)o1	Wee1 degr inh 18.7 | Wee1 degr conf inactive
O=C(c1cccs1)N(Cc1cccc(Cl)c1)C1CCS(=O)(=O)C1 (stereo unspecified)	none
COc1cc(NC(C)=O)ccc1-c1cc2ccccc2oc1=O	Wee1 degr inh 14.6 | Wee1 degr conf inactive
O=C(O)/C=C/c1cnn(-c2ccccc2)c1	Wee1 degr inh 15.1 | Wee1 degr conf inactive
Cc1cc(C)nc(NC(=O)CSc2ncccn2)n1	none
COc1cccc(OC(=O)c2cc3ccccc3oc2=O)c1	Wee1 degr inh 15.5 | Wee1 degr conf inactive
Cc1ccsc1/C=C1\CCc2ccccc2C1=O	Wee1 degr inh 16.0, CHOP inh 76.9 | Wee1 degr conf inactive
CC(=O)c1ccc(NC(=S)N(CCCN(C)C)Cc2ccccc2)cc1	none (no result: L major viab, PKD1 kinase inh, Arbovirus inh)
O=C(O)CNC(=O)/C(=C\c1cccc([N+](=O)[O-])c1)NC(=O)c1ccco1	none (no result: L major viab, PKD1 kinase inh, Arbovirus inh)
